The values that follow come from ChEMBL document CHEMBL3091309, “A CD4 mimic as an HIV entry inhibitor: pharmacokinetics” (Bioorg Med Chem, 2013).

By half-life is commonly meant how long it takes for the measured level to halve. By Vd is commonly meant the apparent volume that relates the amount in the body to the concentration in plasma or blood.

Series [1] in a line: Half life in rhesus monkey at 13.4 mg/kg, iv by HPLC analysis. The format is ADME, organism-based, Macaca mulatta. Also noted: dose 13.4 mg/kg, route intravenous. Particulars: in vivo. The method in brief:
(§1)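 Dosed by cephalic vein injection in 30 mL 0.1 M sodium phosphate buffer with NaCl, pH 7.4. Blood (3.0 mL) was drawn at 0, 0.5, 1, 2, 4 and 24 h. Plasma was separated and stored at -80°C, then MeOH-extracted. Supernatant was spiked with phenol internal standard (final 150 µg/mL) and filtered for HPLC, quantified against a peak-area-ratio calibration curve.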

The nature of series [2]: Volume of distribution in rhesus monkey at 13.4 mg/kg, iv after 24 hrs by HPLC analysis. In kind it is ADME, organism-based, Macaca mulatta. Also noted: dose 13.4 mg/kg, route intravenous. The settings on record: in vivo. Summed up:
as §1

A short description of series [3]: Initial plasma concentration in rhesus monkey at 13.4 mg/kg, iv. The format is ADME, organism-based, Macaca mulatta. Also noted: dose 13.4 mg/kg, route intravenous. The method in brief: as §1
The nature of series [4]: Initial plasma concentration in Jcl:Sprague-Dawley rat at 14 mg/kg, iv by HPLC analysis. In kind it is ADME, organism-based. The arrangement: dose 14 mg/kg, route intravenous. The method in brief: (§2)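 Jcl:SD rats (6 weeks old) dosed iv via tail vein with 2.5 mg 2-HCl in 1.0 mL saline. Plasma sampled from 15 to 240 min and assayed by HPLC with phenol internal standard. Parameters derived from the plasma concentration–time course.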

Series [5] relates to Rattus norvegicus. Briefly: Volume of distribution in Jcl:Sprague-Dawley rat at 14 mg/kg, iv by HPLC analysis. The arrangement: dose 14 mg/kg, route intravenous. The settings on record: in vivo. In kind it is ADME, organism-based. The method in brief:
as §2

The nature of series [6]: Half life in Jcl:Sprague-Dawley rat at 2.5 mg, iv by HPLC analysis. The settings on record: in vivo.
Series [7] can be described thus: Adsorption in rhesus monkey blood cells assessed as YYA-021 level at 1 mg/ml after 2 hrs by HPLC analysis. In kind it is ADME, cell-based, Macaca mulatta. The method in brief:
(§3)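 Macaque whole blood (1.0 mL) spiked with 2-HCl in saline (5 mg/mL stock, 0.25 mL), incubated 37°C for 0, 1 or 2 h. Plasma and blood cells separated by centrifugation; cells brought to 1.0 mL with PBS, and an aliquot sonicated. In the re-addition arm, plasma was added to 1 h cells and incubated 1 h more. MeOH-extracted supernatants, phenol internal standard 600 µg/mL final, analyzed by HPLC.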

Series [8] can be described thus: Adsorption in rhesus monkey blood cells assessed as YYA-021 level at 1 mg/ml after 1 hr followed by plasma addition by HPLC analysis. In kind it is ADME, cell-based, Macaca mulatta. The method in brief:
as §3

In series [9] the test system is Plasma. The series is described as follows: Adsorption in rhesus monkey plasma assessed as YYA-021 level at 1 mg/ml preincubated for 1 hr followed by plasma addition measured after 1 hr by HPLC analysis. In kind it is ADME, cell-free, Macaca mulatta. The method in brief: as §3
Series [10] has as its system Plasma. Briefly: Adsorption in rhesus monkey plasma assessed as YYA-021 level at 1 mg/ml after 1 hr followed by plasma addition by HPLC analysis. The format is ADME, cell-free, Macaca mulatta. Summed up:
as §3

Series [11] is described as follows: Adsorption in rhesus monkey blood cells assessed as YYA-021 level at 1 mg/ml after 1 hr by HPLC analysis. The format is ADME, cell-based, Macaca mulatta. The method in brief: as §3
The subject of series [12] is Plasma. The series is described as follows: Adsorption in rhesus monkey plasma assessed as YYA-021 level at 1 mg/ml after 1 hr by HPLC analysis. In kind it is ADME, cell-free, Macaca mulatta. Summed up:
as §3

The nature of series [13]: Adsorption in rhesus monkey blood cells assessed as YYA-021 level at 1 mg/ml measured immediately by HPLC analysis. In kind it is ADME, cell-based, Macaca mulatta. The method in brief:
as §3

The subject of series [14] is Plasma. The series is described as follows: Plasma concentration in rhesus monkey at 13.4 mg/kg, iv measured immediately by HPLC analysis. The format is ADME, organism-based, Macaca mulatta. The arrangement: dose 13.4 mg/kg, route intravenous. Particulars: in vivo. Summed up: (§4)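 Macaque given 70.6 mg 2-HCl in 30 mL 0.1 M sodium phosphate buffer with NaCl, pH 7.4, by cephalic vein injection. Blood (3.0 mL) taken at 0, 0.5, 1, 2, 4 and 24 h, and plasma stored at -80°C. Plasma extracted with MeOH and spiked with phenol (150 µg/mL final). Quantified by HPLC on a 20–35% CH3CN (0.1% TFA) gradient over 30 min.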

Series [15] deals with Plasma. Briefly: Adsorption in rhesus monkey plasma at 1 mg/ml preincubated for 1 hr followed by plasma addition measured after 1 hr by HPLC analysis. In kind it is ADME, cell-free, Macaca mulatta. Summed up:
as §3

For series [16], the system named is Rattus norvegicus. The series is described as follows: Toxicity in iv dosed Jcl:Sprague-Dawley rat assessed as renal and hepatic dysfunction. Particulars: in vivo. The format is organism-based.
Series [17] is described as follows: Adsorption in rhesus monkey blood cells at 1 mg/ml after 2 hrs by HPLC analysis. In kind it is ADME, cell-based, Macaca mulatta. Summed up: as §3
For series [18], the system named is Plasma. The series is described as follows: Adsorption in rhesus monkey plasma at 1 mg/ml after 2 hrs by HPLC analysis. The format is ADME, cell-free, Macaca mulatta. The method in brief: as §3
A short description of series [19]: Adsorption in rhesus monkey blood cells at 1 mg/ml after 1 hr followed by plasma addition by HPLC analysis. In kind it is ADME, cell-based, Macaca mulatta. The method in brief: as §3
Series [20] deals with Plasma. Briefly: Adsorption in rhesus monkey plasma at 1 mg/ml after 1 hr followed by plasma addition by HPLC analysis. The format is ADME, cell-free, Macaca mulatta. The method in brief:
as §3

The nature of series [21]: Adsorption in rhesus monkey blood cells at 1 mg/ml after 1 hr by HPLC analysis. In kind it is ADME, cell-based, Macaca mulatta. The method in brief:
as §3

For series [22], the system named is Plasma. Briefly: Adsorption in rhesus monkey plasma at 1 mg/ml after 1 hr by HPLC analysis. In kind it is ADME, cell-free, Macaca mulatta. The method in brief: as §3
Series [23] in a line: Adsorption in rhesus monkey blood cells at 1 mg/ml measured immediately by HPLC analysis. In kind it is ADME, cell-based, Macaca mulatta. Summed up:
as §3

Series [24] has as its system Plasma. Briefly: Adsorption in rhesus monkey plasma at 1 mg/ml measured immediately by HPLC analysis. In kind it is ADME, cell-free, Macaca mulatta. Summed up:
as §3

Series [25] can be described thus: Plasma concentration in rhesus monkey at 13.4 mg/kg, iv after 24 hrs by HPLC analysis. Also noted: dose 13.4 mg/kg, route intravenous. The format is ADME, organism-based, Macaca mulatta. Summed up:
as §4

Series [26] can be described thus: Plasma concentration in rhesus monkey at 13.4 mg/kg, iv after 4 hrs by HPLC analysis. In kind it is ADME, organism-based, Macaca mulatta. The arrangement: dose 13.4 mg/kg, route intravenous. The method in brief:
as §4

The nature of series [27]: Plasma concentration in rhesus monkey at 13.4 mg/kg, iv after 1 hr by HPLC analysis. The format is ADME, organism-based, Macaca mulatta. Also noted: dose 13.4 mg/kg, route intravenous. The method in brief:
as §4

Series [28] is described as follows: Plasma concentration in rhesus monkey at 13.4 mg/kg, iv after 2 hrs by HPLC analysis. The arrangement: dose 13.4 mg/kg, route intravenous. The format is ADME, organism-based, Macaca mulatta. Summed up: as §4
Series [29] can be described thus: Plasma concentration in rhesus monkey at 13.4 mg/kg, iv after 0.5 hrs by HPLC analysis. The format is ADME, organism-based, Macaca mulatta. Also noted: dose 13.4 mg/kg, route intravenous. The method in brief:
as §4

Series [30] relates to Rhesus monkey. The series is described as follows: Toxicity in iv dosed rhesus monkey. In kind it is organism-based, Macaca mulatta. Particulars: in vivo.
The subject of series [31] is Rhesus monkey. The series is described as follows: Toxicity in rhesus monkey assessed as prolonged PR interval in bradycardia at 70.6 mg, iv. In kind it is organism-based, Macaca mulatta. Particulars: in vivo.
The test system of series [32] is Rhesus monkey. Briefly: Toxicity in rhesus monkey assessed as prolonged PR interval in electrocardiogram at 70.6 mg, iv. The format is organism-based, Macaca mulatta. Particulars: in vivo.
The test system of series [33] is Rhesus monkey. Briefly: Toxicity in rhesus monkey assessed as mydriasis at 70.6 mg, iv. The format is organism-based, Macaca mulatta. Particulars: in vivo.
The nature of series [34]: Plasma concentration in Jcl:Sprague-Dawley rat at 14 mg/kg, iv after 240 mins by HPLC analysis. In kind it is ADME, organism-based. Also noted: dose 14 mg/kg, route intravenous. Summed up:
(§5)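 6-week-old Jcl:SD rats given 2.5 mg 2-HCl in 1.0 mL saline by tail-vein injection. Tail-vein blood drawn at 15, 30, 45, 60, 120 and 240 min and centrifuged to plasma. Plasma stored at -80°C, mixed with phenol internal standard (62.5 µg/mL final), filtered and quantified by HPLC. Standard curve from peak-area ratio to phenol.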

Series [35] deals with Plasma. Briefly: Adsorption in rhesus monkey plasma assessed as YYA-021 level at 1 mg/ml measured immediately by HPLC analysis. In kind it is ADME, cell-free, Macaca mulatta. Summed up: as §3
Series [36] is described as follows: Plasma concentration in Jcl:Sprague-Dawley rat at 14 mg/kg, iv after 45 mins by HPLC analysis. Also noted: dose 14 mg/kg, route intravenous. The format is ADME, organism-based. Summed up:
as §5

Series [37] can be described thus: Plasma concentration in Jcl:Sprague-Dawley rat at 14 mg/kg, iv after 60 mins by HPLC analysis. The format is ADME, organism-based. Also noted: dose 14 mg/kg, route intravenous. Summed up:
as §5

Series [38] in a line: Plasma concentration in Jcl:Sprague-Dawley rat at 14 mg/kg, iv after 30 mins by HPLC analysis. The arrangement: dose 14 mg/kg, route intravenous. The format is ADME, organism-based. The method in brief: as §5
Series [39] in a line: Plasma concentration in Jcl:Sprague-Dawley rat at 14 mg/kg, iv after 15 mins by HPLC analysis. In kind it is ADME, organism-based. The arrangement: dose 14 mg/kg, route intravenous. Summed up: as §5
In series [40] the test system is Rattus norvegicus. Briefly: Toxicity in Jcl:Sprague-Dawley rat assessed as change in body weight at 5 mg/kg, iv after 2 weeks relative to control. In kind it is organism-based. Also noted: dose 5 mg/kg, route intravenous. The settings on record: in vivo, 336 h.

Structures are written as SMILES.

For the compound `Cc1ccc(NC(=O)C(=O)NC2CC(C)(C)NC(C)(C)C2)cc1`, the half-life is 98.4 min in series [1] and 8.46 min in series [6]. For the same compound, the Vd in series [2] is 47.1 L; in the series with Rattus norvegicus [5], 145 mL. Besides, the figures for the C0 in [3] and in series [4] were 1500 ng/mL and 17300 ng/mL, respectively.

For `Cc1ccc(NC(=O)C(=O)NC2CC(C)(C)NC(C)(C)C2)cc1.Cl`, the Activity came to 61 µg/mL in series [7]; 17.9 µg/mL in series [8]; 46 µg/mL with Plasma [9]; 92.4 µg/mL with Plasma [10]; 67.2 µg/mL in series [11]; 102 µg/mL in the series on Plasma [12]. The Activity in series [13] stood at 64.2 µg/mL; with Plasma [15] it was 51.2 µg/mL; in series [17], 68 µg/mL; in the series with Plasma [18] it was 105 µg/mL; in series [19] it was 19.9 µg/mL; with Plasma [20] it was 102.9 µg/mL. In addition, the Activity was 74.8 µg/mL in series [21]; 113.6 µg/mL in the series on Plasma [22]; 71.5 µg/mL in [23]; 133.7 µg/mL in the series on Plasma [24]; “Toxic” in the series with Rhesus monkey [31]; “Toxic” with Rhesus monkey [32]. The Activity entry is “Toxic” in the series with Rhesus monkey [33], 120 µg/mL with Plasma [35] and “Non-toxic” in the series with Rattus norvegicus [40]. Further, the Cp in the series with Plasma [14] came to 149 ng/mL. For the same compound, the results for the MTD with Rattus norvegicus [16] and with Rhesus monkey [30] were 2.5 mg and 35.3 mg, respectively. Moreover, in series [25], the concentration at 24 h was determined as 415 ng/mL. The concentration at 4 h was 392 ng/mL in [26] and 1120 ng/mL in series [34]. Besides, the figures for the concentration at 1 h in series [27] and in [37] were 1260 ng/mL and 620 ng/mL, respectively. The concentration at 2 h in series [28] was determined as 1090 ng/mL. Moreover, the figures for the concentration at 0.5 h in series [29] and in series [38] were 1330 ng/mL and 2100 ng/mL, respectively. In series [36], the concentration at 0.75 h was found to be 1510 ng/mL. Besides, the concentration at 0.25 h in [39] was determined as 6010 ng/mL.
